Test [1] in a line: Induction of apoptosis in human RC-58T/h/SA#4 cells assessed as Bax activation at 20 uM after 24 hrs by immunoblotting analysis relative to untreated control. It is filed as functional. In outline:
(§1)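 Cells grown in DMEM/10% FBS at 37 °C, 5% CO2, then treated 24 h with compound (20 μM) with or without TRAIL (100 ng/mL). Whole lysates were used for Bax and Bcl-2. Cytosolic and mitochondrial fractions were prepared with a mitochondria isolation kit for AIF and cytochrome c. Blotting used 10 μg protein/lane, 12% SDS-PAGE, nitrocellulose, overnight primary antibody at 4 °C and ECL detection.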

For test [2], the species on record is Homo sapiens. The test is described as follows: Induction of apoptosis in human RC-58T/h/SA#4 cells assessed as AIF level in mitochondria at 20 uM after 24 hrs by immunoblotting analysis relative to untreated control. It counts as functional, cell-based. The method in brief: as §1
Test [3] is filed under the species Homo sapiens. The test can be described thus: Induction of apoptosis in human RC-58T/h/SA#4 cells assessed as cytochrome C level in mitochondria at 20 uM after 24 hrs by immunoblotting analysis relative to untreated control. It counts as functional, cell-based. In outline: as §1
Test [4] is described as follows: Induction of apoptosis in human RC-58T/h/SA#4 cells assessed as DR5 expression at 5 uM after 24 hrs by immunoblotting analysis relative to untreated control. It is filed as functional.
Test [5] is described as follows: Induction of apoptosis in human RC-58T/h/SA#4 cells assessed as DR5 expression at 20 uM after 24 hrs by immunoblotting analysis relative to untreated control. It counts as functional.
Test [6] is described as follows: Induction of apoptosis in human RC-58T/h/SA#4 cells assessed as DR4 expression at 20 uM after 18 hrs by immunoblotting analysis relative to untreated control. It is filed as functional.
Test [7] in a line: Induction of apoptosis in human RC-58T/h/SA#4 cells assessed as DR5 expression at 20 uM after 3 hrs by immunoblotting analysis relative to untreated control. It counts as functional.
Test [8] in a line: Sensitization of TRAIL-induced apoptosis in human RC-58T/h/SA#4 cells assessed as procaspase-8 activation at 20 uM after 24 hrs by immunoblotting analysis in presence of Dr5 Fc chimera relative to untreated control. It is filed as functional. The method in brief:
(§2)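 Cells pretreated 2 h with 100 ng/mL DR5 Fc chimera, then given 20 μM compound and/or 100 ng/mL TRAIL for 24 h. Total lysates immunoblotted (12% SDS-PAGE, nitrocellulose) for caspase-3, -8, -9 and PARP cleavage, with HRP secondary and ECL detection.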

The nature of test [9]: Sensitization of TRAIL-induced apoptosis in human RC-58T/h/SA#4 cells assessed as procaspase-3 activation at 20 uM after 24 hrs by immunoblotting analysis in presence of Dr5 Fc chimera relative to untreated control. It counts as functional. In outline:
as §2

The species named for test [10] is Homo sapiens. The test is described as follows: Induction of apoptosis in human RC-58T/h/SA#4 cells assessed as p53 expression at 2.5 to 40 uM by immunoblotting analysis relative to untreated control. It is filed as functional, cell-based. Particulars: TDE = time-dependent effect. The method in brief: (§3)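 RC-58T/h/SA#4 cells seeded at 5 × 10^4 cells/mL and cultured 24 h, then given compound across a concentration series or at fixed dose over a time course. Lysates were quantified by BCA. 10 μg protein/lane run on 12% SDS-PAGE and transferred to nitrocellulose. Blots probed for p53, CHOP and β-actin with HRP secondary and ECL.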

Test [11] is described as follows: Induction of apoptosis in human RC-58T/h/SA#4 cells assessed as p53 expression at 40 uM after 24 hrs by immunoblotting analysis relative to untreated control. It is filed as functional. The method in brief:
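RC-58T/h/SA#4 cells (DMEM, 10% FBS, 37 °C, 5% CO2) exposed to the compound over a concentration range or time course. Lysates run on 12% SDS-PAGE at 10 μg protein/lane, transferred to nitrocellulose and blocked with BSA. Blots probed overnight at 4 °C with anti-p53, then HRP secondary antibody, ECL detection; β-actin as loading control.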

A short description of test [12]: Induction of apoptosis in human RC-58T/h/SA#4 cells assessed as CHOP expression at 2.5 uM after 24 hrs by immunoblotting analysis relative to untreated control. It counts as functional. In outline: as §3
The nature of test [13]: Induction of apoptosis in human RC-58T/h/SA#4 cells assessed as CHOP expression at 5 uM after 24 hrs by immunoblotting analysis relative to untreated control. It is filed as functional. The method in brief: as §3
Test [14] can be described thus: Induction of apoptosis in human RC-58T/h/SA#4 cells assessed as CHOP expression at 10 uM after 24 hrs by immunoblotting analysis relative to untreated control. It is filed as functional. In outline: as §3
The nature of test [15]: Induction of apoptosis in human RC-58T/h/SA#4 cells assessed as CHOP expression at 40 uM after 24 hrs by immunoblotting analysis relative to untreated control. It is filed as functional. In outline: as §3
Test [16] can be described thus: Induction of apoptosis in human RC-58T/h/SA#4 cells assessed as p53 expression at 20 uM after 18 hrs by immunoblotting analysis relative to untreated control. It is filed as functional. The method in brief:
as §3

The nature of test [17]: Induction of apoptosis in human RC-58T/h/SA#4 cells assessed as CHOP expression at 20 uM after 3 hrs by immunoblotting analysis relative to untreated control. It counts as functional. In outline: as §3
The nature of test [18]: Induction of apoptosis in human RC-58T/h/SA#4 cells assessed as CHOP expression at 20 uM after 18 hrs by immunoblotting analysis relative to untreated control. It counts as functional. In outline:
as §3

The nature of test [19]: Induction of ROS generation in human RC-58T/h/SA#4 cells at 10 uM after 30 mins by flow cytometry (reference value: 1.9%). It is filed as functional.
Test [20] is described as follows: Induction of ROS generation in human RC-58T/h/SA#4 cells at 40 uM after 30 mins by flow cytometry (reference value: 1.9%). It is filed as functional.
For test [21], the species on record is Homo sapiens. The test can be described thus: Sensitization of TRAIL-induced apoptosis in human RC-58T/h/SA#4 cells assessed as condensation of chromatin at 20 uM after 24 hrs by Hoechst 33258 staining-based fluorescence microscopy. It is filed as functional, cell-based. The method in brief: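 Cells seeded at 1 × 10^6/well and given 20 μM compound and/or 100 ng/mL TRAIL for 24 h. Cells fixed in 1% glutaraldehyde and stained with 5 μg/mL Hoechst 33258 for 10 min at room temperature. Nuclear fragmentation and chromatin condensation scored by fluorescence microscopy at ×400.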

Test [22] in a line: Sensitization of TRAIL-induced apoptosis in human RC-58T/h/SA#4 cells assessed as accumulation at Sub-G1 phase at 20 uM after 24 hrs by annexin-V/propidium iodide staining-based flow cytometry in presence of pan-caspase inhibitor z-VAD-fmk (reference value: 4.8%). It counts as functional.
A short description of test [23]: Sensitization of TRAIL-induced apoptosis in human RC-58T/h/SA#4 cells assessed as procaspase-8 activation at 20 uM after 24 hrs by immunoblotting analysis relative to untreated control. It is filed as functional. In outline:
(§4)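 Cells seeded at 5 × 10^4 cells/mL and cultured 24 h, then given 20 μM compound and/or 100 ng/mL TRAIL for 24 h. Whole-cell lysate made in Tris/NaCl/EDTA/NaF/pyrophosphate/PMSF/aprotinin buffer, 30 min on ice, protein measured by BCA. 12% SDS-PAGE at 10 μg/lane, nitrocellulose blot, primary antibodies (caspase-3, -8, -9, Bax, Bcl-2, PARP) overnight at 4 °C, HRP secondary, ECL.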

The nature of test [24]: Sensitization of TRAIL-induced apoptosis in human RC-58T/h/SA#4 cells assessed as Bcl-2 activation at 20 uM after 24 hrs by immunoblotting analysis relative to untreated control. It is filed as functional. The method in brief: as §4

Calls of active or inactive are those of the source. The rule behind the calls is not given here.

Regarding `CC(C)/C=C/C(=O)c1ccoc1`, the Ratio in test [1] was determined as 1.5; in the test listed under Homo sapiens [2], 1.2; in the test listed under Homo sapiens [3] it was 1.2; in [4], 1.1; in test [5] it was 1.2; in test [6] it was 1.1. The Ratio in test [7] turned out to be 1.2; in [8], 0.8; in [9], 0.9; in [11], 2.4; in test [12], 1.3; in test [13] it was 1.3. Besides, the Ratio in test [14] is on record as 1.4; in test [15] it was 2; in [16] it was 2.2; in test [17], 1; in test [18] it was 2; in test [23] it was 0.3. The Ratio in [24] was determined as 0.5. Moreover, the Activity result in the test filed under Homo sapiens [10] was “tde”; in test [19], 2%; in test [20], 2.5%; in test [22], 14.4%. Moreover, the outcome in the test filed under Homo sapiens [21] was Active.
